p97 inhibitor = blocks human p97 ATPase activity. P55072. recombinant p97 ATPase, Kinase-Glo ATP luminescence, 3 h. inhibition, % at 8 µM. 220,000 tested, 0.42% active. AID 1481; in the data active = inhibition above about 15%
Target sequence (P55072 whole entry, looked up): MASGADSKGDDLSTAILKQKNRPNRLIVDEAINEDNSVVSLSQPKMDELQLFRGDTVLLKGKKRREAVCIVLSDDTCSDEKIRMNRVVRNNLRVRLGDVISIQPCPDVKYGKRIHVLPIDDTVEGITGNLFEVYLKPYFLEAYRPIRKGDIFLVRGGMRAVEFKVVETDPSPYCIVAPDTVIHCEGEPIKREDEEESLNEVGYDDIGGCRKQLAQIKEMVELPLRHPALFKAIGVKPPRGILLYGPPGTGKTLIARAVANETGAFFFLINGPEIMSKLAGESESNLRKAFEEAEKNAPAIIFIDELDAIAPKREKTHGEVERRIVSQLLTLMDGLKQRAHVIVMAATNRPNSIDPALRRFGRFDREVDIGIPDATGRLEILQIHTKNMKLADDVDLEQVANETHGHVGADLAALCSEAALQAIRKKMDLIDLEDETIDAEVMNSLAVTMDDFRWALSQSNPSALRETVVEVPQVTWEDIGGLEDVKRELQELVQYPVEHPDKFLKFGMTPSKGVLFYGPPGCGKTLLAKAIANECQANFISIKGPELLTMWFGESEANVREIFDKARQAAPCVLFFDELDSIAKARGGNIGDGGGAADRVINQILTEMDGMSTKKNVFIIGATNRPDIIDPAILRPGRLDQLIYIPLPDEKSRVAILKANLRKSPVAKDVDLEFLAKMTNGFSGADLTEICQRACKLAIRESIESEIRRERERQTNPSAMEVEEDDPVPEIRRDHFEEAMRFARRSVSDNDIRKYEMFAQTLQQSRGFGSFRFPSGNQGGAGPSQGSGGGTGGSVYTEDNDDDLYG
M18AAP inhibitor = PfM18AAP enzyme inhibition | recombinant PfM18AAP, H-Glu-NHMec fluorogenic cleavage | inhibition, % at 7.35 µM | 290,000 tested, 1.2% active | AID 1822;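 active = inhibition above the campaign mean inhibition over all tested compounds plus 3 SD, cut at about 28% in these data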
UPR XBP1 act = activators of adaptive arm of unfolded protein response (XBP1); CHO-XBP1 luciferase reporter, IRE1-XBP1 UPR activation, luminescence; percent of tunicamycin response, DMSO as zero; 330,000 tested, 0.33% active; activation, % at 20 µM; AID 463104;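 active = versus positive control, 20 µM dose yields 30% or more activation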
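Material: CHO cell line with stable XBP1 luciferase reporter; buffer or medium: F12 medium containing 10% fetal bovine serum; compound: single point, 20 µM final compound, 1% DMSO; incubation: 6 h treatment, 37 °C; measured by: glow luminescence from Steady-Glo reagent; evaluation: activation, % of tunicamycin; control set: tunicamycin high, DMSO low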
CHOP UPR activ = activators of apoptotic arm of unfolded protein response (CHOP) | CHO-CHOP luciferase reporter, UPR activation, luminescence; percent of tunicamycin response over DMSO baseline | activation, % at 10 µM | 330,000 tested, 0.34% active | AID 449763;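 active = at 10 µM dose, activation of 40% or more, normalized to positive control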
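Dosing – one dose, 10 µM in 0.5% DMSO · System – CHO-CHOP cells, stable luciferase reporter of PERK-eIF2a-CHOP signalling · Input – 500 cells/well · Control set – tunicamycin 10 µg/mL final as positive, DMSO-only wells as negative · Timing – 6 h compound treatment, 37 °C · Measure – % activation vs tunicamycin · Technique – luminescence read with Steady-Glo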
NS3 helicase inh = HCV NS3 helicase inhibition | 290,000 tested, 0.56% active | inhibition, % at 10.9 µM | NS3 helicase DNA unwinding, Cy5 molecular beacon fluorescence;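 active = inhibition above the mean of all tested compounds plus 3 SD, set per campaign, cut at about 35% in these data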
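System: HCV NS3 helicase fragment; control set: DMSO and thioflavine S; technique: Cy5 fluorescence at 0 and 60 min, beacon hairpin quenching; reagent: beacon DNA duplex substrate plus ATP; replicates: singlicate; schedule: 1 h reaction at 25 °C, ATP-initiated; medium: MOPS buffer pH 6.5 with MgCl2, DTT, Tween20, BSA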
CHOP inh = CHOP inhibition in unfolded protein response | CHO-K1 CHOP-promoter luciferase, tunicamycin-induced, 15-18 h | inhibition, % at 10 µM | 220,000 tested, 3.8% active;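 active = compounds that reduced the stress-induced luciferase reporter signal by more than about 70% of percent inhibition, limit read from the data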
A number is an active result; – = inactive; · = no result shown. In the library only some 4.5% were active in any assay of this set; here they are far more common.

SMILES	p97 inhibitor	M18AAP inhibitor	UPR XBP1 act	CHOP UPR activ	NS3 helicase inh	CHOP inh
Cc1cc(C)cc(NC(=O)Nc2ccc(-n3ccc(C(F)(F)F)n3)cc2)c1	–	–	–	–	–	83
CC(C)CC(=O)Nc1ccc(F)c(Cl)c1	–	–	–	–	–	90
NC(=O)COn1c(SCC(N)=O)nc2ccccc2c1=O	–	–	–	–	–	–
Cc1nnc(SCC(=O)NC2CCCc3c2cnn3-c2ccccc2F)o1 (configuration not stated)	·	–	–	–	–	·
N#Cc1c(NC(=O)CSc2ncnc3sccc23)oc(-c2ccco2)c1-c1ccco1	15	–	–	–	–	–
COc1cc(C2C(C#N)=C(N)N(N(C)C)C3=C2C(=O)CCC3)ccc1O (configuration not stated)	·	–	·	·	–	·
O=C(COc1cccc(OC(F)F)c1)Nc1ccc(SC(F)F)cc1	–	–	–	–	–	93.9
O=C1CN(c2nc(-c3ccccc3)c3ccccc3n2)c2ccccc2N1	–	–	–	–	–	77
COc1ccc(N2CCc3c(C)nc(SC)nc32)cc1	–	–	–	–	–	–
CC(C)CN(C(=O)c1ccc(S(=O)(=O)N2CCCC2)cc1)C1CCS(=O)(=O)C1 (configuration not stated)	·	·	–	–	·	·
COc1cc(C2NC(=O)CCC2[N+](=O)[O-])cc(OC)c1OC (configuration not stated)	·	–	–	–	–	·
O=C(CSc1nc2nc(-c3cccs3)cc(C(F)(F)F)c2c(=O)[nH]1)NCc1ccco1	–	28	–	–	–	–
CC(=O)c1c(OC(=O)c2ccco2)c2ccccc2n1C	–	–	–	–	–	–
CC12CC3CC(C)(C1)CC(Nc1nc(N4CCOCC4)nc4ccccc14)(C3)C2	–	–	–	–	–	–
Cc1cc(C(=O)NC(=S)Nc2cccc(NC(=O)C(C)C)c2)ccc1[N+](=O)[O-]	–	–	–	–	–	80.6
COC(=O)c1cccc(Cn2cc([N+](=O)[O-])cn2)c1	–	–	–	–	–	–
Cc1ccccc1N1C(=O)C2CCCN2C1=S (configuration not stated)	·	·	–	–	·	·
Cc1ccc(/C(N)=N/OC(=O)COc2ccccc2Cl)cc1	–	–	–	–	–	70
O=c1c2ccccc2nc(N/N=C/c2ccc(O)cc2)n1O	–	–	–	–	–	–
CN(C)c1ccc(-n2cccc2)cc1	–	–	–	–	–	–
Oc1c(Br)cc(C=Nc2ccc3nc(-c4ccccc4)[nH]c3c2)c(O)c1Br	–	29	–	–	–	–
CCOc1ccccc1NC(=O)C(NC(=O)C1CCC(C)CC1)C(C)C (configuration not stated)	–	–	–	–	–	73
COc1cc(C(=O)O/N=C2/C=C(C)C(=O)C=C2C)cc(OC)c1OC	–	–	–	96	–	–
Cc1ccccc1NC(=O)Cc1nnc(N)s1	–	–	–	–	–	–
O=c1cc(O)c2c(=O)n(Cc3ccccc3)c3ccccc3c2o1	–	–	–	–	–	–
SMILES	p97 inhibitor	M18AAP inhibitor	UPR XBP1 act	CHOP UPR activ	NS3 helicase inh	CHOP inh
C=CCn1c(SCCCCCC)nc(O)cc1=O	–	–	–	–	–	–
Cc1ccc(C(=O)CC(=O)c2cccc(F)c2)c(O)c1	–	–	–	–	–	88.5
CCCCCCC(=O)N/N=C/c1ccc(Br)cc1	–	–	–	–	–	93.0
O=c1cc(/C=C/c2ccccc2)oc2ccccc12	–	–	–	–	–	74
COc1cccc(-c2nnc3n2N=C(C(C)(C)C)CS3)c1	–	–	–	–	–	75
CC1=C(C(=O)OCc2ccccc2)C(c2cccc([N+](=O)[O-])c2)NC(=O)N1C (configuration not stated)	·	–	–	–	–	·
CCOC(=O)N(Cc1ccccc1)Cc1ccc(C(=O)N[C@@H](Cc2ccccc2)C(=O)O)cc1	·	·	–	–	·	·
COc1ccc(/C=N/NC(=O)CCCOc2ccc(Cl)cc2Cl)cc1	–	–	–	–	–	85
Cc1cc2cc(CNC(=O)Nc3cccc(Cl)c3)ccc2n1C	–	–	–	–	–	–
O=C(Nc1cc2c(cc1C(=O)O)OCCCO2)c1ccc(F)cc1F	·	–	–	–	–	·
O=C(c1ccccc1F)N1CCN(c2cccc(C(F)(F)F)c2)CC1	–	–	–	–	–	73.7
COc1ccc(S(=O)(=O)Nc2nnc(Cc3ccc(OC)c(OC)c3)s2)cc1	–	–	–	–	–	–
Cc1cccc(N2CCN(C(=O)c3ccc4c(c3)NC(=O)C(CSCc3cccc(F)c3)N4)CC2)c1C (configuration not stated)	·	–	–	–	–	·
Clc1ccc(CN2CCCCCCC2)cc1Cl	–	–	–	–	–	79
O=C(Nc1ccc(-c2nc3ncccc3o2)cc1)c1ccco1	–	–	–	–	–	–
Cn1c(SCC(=O)c2ccc3c(c2)NC(=O)CO3)nc2ccccc21	–	–	–	–	–	86
COC1(OC)C=CC(=O)C=C1NC(=O)c1ccccc1OC(C)=O	·	·	–	–	·	·
C/C(=N\NC(=O)Cc1c[nH]c2ccccc12)c1ccc2ccccc2c1	–	–	–	–	–	81
N#Cc1ccc(Cn2c(-c3ccc(F)cc3)noc2=O)cc1	·	–	–	–	–	·
CC1=CC(C)(C)N(C(=O)C(C)N2C(=O)c3ccccc3C2=O)c2c(C)cc(C)cc21 (configuration not stated)	–	–	·	·	–	105
COc1ccc(-c2noc(Cc3ccccc3OC)n2)cc1	–	–	–	–	–	92
Cc1ccc(N2CCN(c3ccc(C)cc3)C2c2ccncc2)cc1	–	–	–	–	–	77
CN(C)CCCNc1ccc(-c2cc(Nc3cccc(Cl)c3)ncn2)cn1	·	·	–	–	·	–
Cc1cc(NC(=O)CSc2nc(C(C)C)nc3sc(C)c(C)c23)no1	–	–	–	–	–	85
COCc1c(C(=O)N2CCN(c3ccccc3C)CC2)oc2ccccc12	·	·	–	–	·	·
Nc1[nH]n2c(=O)c3c(nc2c1N=Nc1ccc(Cl)cc1)CCCC3	–	–	–	–	–	77.6
COc1ccc(-c2csc(NC(=O)c3ccccc3NS(=O)(=O)c3ccc(F)c(F)c3)n2)cc1	–	–	–	–	–	79
Cc1ccc(S(=O)(=O)Nc2nc(C)cc(NCCN)n2)cc1	–	–	–	–	–	–
COc1ccc(NC(=O)c2sc3nc(N4CCCC4)c4c(c3c2N)CC(C)(C)OC4)c(OC)c1	·	–	–	–	–	·
